How the values were obtained:
[1] = system: MS2 coat protein; assay: apparent Kd, MS2 coat protein; higher = weaker binding; RNA-MaP array; tryptophan 2.4 mM where present
In short: (§1)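 Two titrations, one without ligand and one with constant ligand, were run with SNAP-549-labelled MS2 coat protein from 0.7 or 1.5 nM, doubling to 3 µM. The targets were designs transcribed by stalled E. coli RNA polymerase on Illumina sequencing-chip clusters, in 100 mM Tris-HCl pH 7.5, 80 mM KCl, 4 mM MgCl2, BSA, DTT, yeast tRNA and Tween-20. The apparent Kd is the median of filtered per-cluster binding-curve fits, with green signal normalised to red-channel RNA signal and control-cluster median Fmax.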

[2] = system: MS2 coat protein; assay: apparent Kd, MS2 coat protein; higher = weaker binding; RNA-MaP array; theophylline 2 mM where present
In short: as §1

[3] = designed as: OFF switch for tryptophan, no ligand
[4] = ligand present: tryptophan, designed as: OFF switch for tryptophan
[5] = designed as: ON switch for tryptophan, no ligand
[6] = ligand present: tryptophan, designed as: ON switch for tryptophan
[7] = designed as: OFF switch for theophylline, no ligand
[8] = ligand present: theophylline, designed as: OFF switch for theophylline
[9] = designed as: ON switch for theophylline, no ligand
[10] = ligand present: theophylline, designed as: ON switch for theophylline

Sequence	apparent Kd [2, 7] [nM]	apparent Kd [2, 8] [nM]	apparent Kd [2, 9] [nM]	apparent Kd [2, 10] [nM]	other results
AGAUUCGACACGGCCGCCACUUUCAGUGGCUGGUGUCAUGGUGCACAUGAGGAUCACCCAUGUGGAAGGACCGGGUGUUGAGUCU					apparent Kd [1, 3]: 12.2 nM; apparent Kd [1, 4]: 58.4 nM
GUCGGUACGUCGGCAAAGCCGAUGUGCCAGCGAGGACCGGUACGGCCGCCACUCGUACAUGAGGAUCACCCAUGUCCGGUCCGGC					apparent Kd [1, 5]: 69.2 nM; apparent Kd [1, 6]: 70.7 nM
UUCACAUGGUAUGAAUAUACAUACAAGAAACGAGGACCGGUACGGCCGCCACUCGUGCCGGAAACAUGAGGAUCACCCAUGUGUU					apparent Kd [1, 3]: 37 nM; apparent Kd [1, 4]: 45.4 nM
GGCACAUAGUCGGCCGCCACUAGGGUGUAGUGGAAUAACAUGAGGAUCACCCAUGUAUUUGGGACUAGGACCGGGACUAUGUGCC					apparent Kd [1, 3]: 25.2 nM; apparent Kd [1, 4]: 20 nM
CGAGUAAGUUCAAUCGAAUAACGGUUUUCGCGAGGACCGGUACGGCCGCCACUCGUGUGAUAUCACACAUGAGGAUCACCCAUGU					apparent Kd [1, 5]: 77.6 nM; apparent Kd [1, 6]: 47.4 nM
GGUUACUCUACGGCCGCCACUGUAAAGUAAAUAUUAAUGUACAUGACAUGAGGAUCACCCAUGUACAGGACCGGGUAGUGUAACC					apparent Kd [1, 5]: 42.8 nM; apparent Kd [1, 6]: 18.5 nM
UAUGAGCGCACGGCCGCCACUGUCUUCAUCUGUUUGUCUACAUGAGGAUCACCCAUGUUGGUUUACAGGACCGGGUGCAACUAUG					apparent Kd [1, 5]: 27.8 nM; apparent Kd [1, 6]: 22.4 nM
GGCCCGGACUUGGAAUGGGUGUUUCCCUCACGAGGACCGGUACGGCCGCCACUCGAAGACAUGAGGAUCACCCAUGUAGUCGACA					apparent Kd [1, 3]: 44.9 nM; apparent Kd [1, 4]: 12.5 nM
ACGCCCGCCUCACAUGAGGAUCACCCAUGUCGAGGACCGGUACGGCCGCCACUCGUCGUCGGUAAUACGGGCGUUGAAUAAUAUA					apparent Kd [1, 3]: 11.5 nM; apparent Kd [1, 4]: 49.7 nM
CGUAUUGGAAACAGUACGAGUGAUCCGGUCCGAGGACCGGUACGGCCGCCACUCGAAAUAAAUAAACAUGAGGAUCACCCAUGUA					apparent Kd [1, 3]: 18.6 nM; apparent Kd [1, 4]: 28.4 nM
AUUCAUGGAAACAUGACAUACAUAACCGGUCGAGGACCGGUACGGCCGCCACUCGUUUGGAGGCACAUGAGGAUCACCCAUGUUA					apparent Kd [1, 5]: 23.7 nM; apparent Kd [1, 6]: 24.5 nM
GUUGGAUACUCGGCCGCCACUGAGAGAGUCAUGUGAACAUGAGGAUCACCCAUGUAAUAUAUAUACAGGACCGGGAGUGUUGUAA					apparent Kd [1, 3]: 21.6 nM; apparent Kd [1, 4]: 16.8 nM
AGCGCGGUGAUGGUAGCCGGACGCUAGGUACGAGGACCGGUACGGCCGCCACUCGGAGUCCUACGACAUGAGGAUCACCCAUGUA					apparent Kd [1, 5]: 99.3 nM; apparent Kd [1, 6]: 46.8 nM
AGAUUCGACACGGCCGCCACUUGGAGUGGCUGCUAGCAUGUUACACAUGAGGAUCACCCAUGUCUAAGGACCGGGUGUUGAGUCU					apparent Kd [1, 3]: 41.1 nM; apparent Kd [1, 4]: 216 nM
AACACAUGAGGAUCACCCAUGUUCUCGUGUCGAGGACCGGUACGGCCGCCACUCGGUUCUCGCGAGGAUGGUCAAAGACUAUCCA					apparent Kd [1, 5]: 47.7 nM; apparent Kd [1, 6]: 42 nM
UUGGUAGGACAGCUCAUAUAAGCAUGUGAUACCAGCUAGAAAACUAGCCCUUGGCAGCACUUUACAUGAGGAUCACCCAUGUCCC	165	460			
GCUGUAAGUGCAGAUACCAGCAGGUGAUAUUUCAUAUGACAUGAGGAUCACCCAUGUAACUGCCCUUGGCAGCUGCACUUACAGC			373	40.9	
AUCGUACCUGAUGAUACCAGCAUGUGAUCAUAACAUGAGGAUCACCCAUGUAAUCAGUGAUGCCCUUGGCAGCAUAGUCGAUACA			153	55.9	
UUUUAACAUGAGGAUCACCCAUGUAAUGAUACCAGAGACGAAAGUCUCCCUUGGCAGCAUAUAUCAUUACUCAUAGGAAACUAUG			17.5	16	
CGAUACGUAACUGAUACCAGUGUACUGACAUGAGGAUCACCCAUGUUGGGUUUUGUUGUACACCCUUGGCAGCAGAAUCGUAUCG	67.5	96.1			
AACAUGAGGAUCACCCAUGUAUUGGGUGAUACCAGCCUGAAUAAUGGCCCUUGGCAGCACCACGCUAACUUUAUGUCUGCGAACC			92.2	162	
AACUGGACCCGUGAUACCAGAGACAUGAGGAUCACCCAUGUACAUGAGGAUCACCCAUGUCUCCCUUGGCAGCACCGCAGGGAGC	97.5	393			
ACAUCCAGGUUAAUCGUGGGCAUGGUCGAUACCAGUAUUUUAAUCUACCCUUGGCAGCGACAUGAGGAUCACCCAUGUGCGAUGA	24.6	36.3			
GAUCUGUCGGGUGAUACCAGCCUCGGCACAUCUCGUGCCGAACAUGAGGAUCACCCAUGUGGCCCUUGGCAGCACAUGACAAAUC			362	55.1	
UUUACAUGAGGAUCACCCAUGUGCCAUGAUACCAGACAUGAAAAUGUCCCUUGGCAGCAUGAAUAAUCCUCGUCGGGAAACCGAC			140	544	
AGUACACGAACGGAUACCAGCCGGACAUGAGGAUCACCCAUGUCCUACCUCUGUUCGGUUGGCCCUUGGCAGCCGUUCGUGUACA			117	88.3	

Sequence	apparent Kd [2, 7] [nM]	apparent Kd [2, 8] [nM]	apparent Kd [2, 9] [nM]	apparent Kd [2, 10] [nM]	other results
UGUAACAUGAGGAUCACCCAUGUAAGUGAUACCAGAUAAGUAGUAGUCCCUUGGCAGCAUAUUGGGAAAGUGUAUAGUGUAUAUG			53.3	61.7	
UUUUAAAGCAUGGCGUAUCGGAAAACCGAUACCAGUACAGAAAUGUACCCUUGGCAGCGGCAUUUUACAUGAGGAUCACCCAUGU	14	40.3			
UCAUUUGAGUGAGAUGUAAGGUAUCAUGAUACCAGUAGAUAAUUAUACCCUUGGCAGCAUGACAUGAGGAUCACCCAUGUACAUG	11.1	10.3			
AGUAUACAUUCUGAUACCAGAGACAUGAGGAUCACCCAUGUCCGAUCGUCCUGCCUCAGACUCCCUUGGCAGCAGGAUAUGUGCU	16.2	27.6			
UGCUGACAAGGACAUGGAUGAUCAGCUGAUACCAGCCUGGAAACAGGCCCUUGGCAGCAGCACAUGAGGAUCACCCAUGUAAUAA	33.7	66.3			
UCGGCAGUGAACGAUACCAGCGUCACGUGGCCGGUGGUCACAUGAGGAUCACCCAUGUAACGCCCUUGGCAGCGUGCGCGUACCG	23.9	129			
CAGGUGCAGUCAGAUACCAGAUCUGCACAUGAGGAUCACCCAUGUGUAAUGAGUUCAAAGAUCCCUUGGCAGCUGUGUGAUCCGA			165	193	
AGCGACAUGCGUGAUACCAGCUACAUGAGGAUCACCCAUGUAAGUAGGAAACUACUGUGUAGCCCUUGGCAGCAUAGUGCAUGUC	13.5	41.5			
ACAUGAGGAUCACCCAUGUCAAGGCACGAUACCAGCUGAUCCCGUGGCCCUUGGCAGCGUCACGUUUGGUCCCGCGGAUGACACG			89	95.8	
UGAACAUGAGGAUCACCCAUGUAGUCAGAUACCAGACACUGCAUGGUCCCUUGGCAGCUGAAGAGCGUUUGCCAAAUAACGUUCA			162	567	
GGUGGUGUGACGGAUACCAGCCACCGCGGCAACGCAACAUGAGGAUCACCCAUGUUGGGUGGCCCUUGGCAGCUGUCGUGCGGCG			96.5	84.7	
ACGUCUCGAAAACUCGUAGUAACAAUAGAUACCAGUAGCGAGAGUUACCCUUGGCAGCUACAUGAGGAUCACCCAUGUACGAGGA	17.4	17.2			
UUAUUUAUAUUAGAUACCAGUUUAAUGGCCGCAAAUCCUGACAUGAGGAUCACCCAUGUAAGCCCUUGGCAGCUGGUAUGGGUUU	19.3	20.7			
UUUGAUAGGACAGAUACCAGCGUGUUAUAAAACAUGAGGAUCACCCAUGUAGUGAUCAAGCGCCCUUGGCAGCUGGUUUGUUAGG			188	323	
ACGAACGAUAGUGAUACCAGACGUACAUGAGGAUCACCCAUGUUUUGGGUAAGGUUAAUAGUCCCUUGGCAGCACUUUAAGUUCG	58.7	398			
UAAUAUCACAUAUUAUGGGUGUAAUGUGAUACCAGCUAGGAAACUAGCCCUUGGCAGCACAUGAGGAUCACCCAUGUAAGCUGUA	77.9	49.7			
GAGCUGAUGUAGAAAUUUUAUUUCUGAGAUACCAGUACAGAAAUGUACCCUUGGCAGCUCAGUUUUACAUGAGGAUCACCCAUGU	12.2	15			
AUUUUCAUGGUCAUAUAUAUAUCUUCAGAUACCAGACUAUAUUAAGUCCCUUGGCAGCUGUUACAUGAGGAUCACCCAUGUUAUA	127	36.2			
AUUAAAAGUUGUGAUACCAGACGAACAUGAGGAUCACCCAUGUAACUUUUAGGUGUUGUAGUCCCUUGGCAGCACUAUGUAGUUA			43.6	38.2	
ACCCUAGCGAUCGCUCGCUAGGGUGCGGAUACCAGCGAGGUCCAUCGCCCUUGGCAGCCGAACAUGAGGAUCACCCAUGUCGGUA			10.7	14.3	
AAACUAACGAGAGGAAACCUCGAGGGUGAUACCAGCACAUAAGGGUGCCCUUGGCAGCACCGACGUACAUGAGGAUCACCCAUGU			162	65	
GCUGUAAGUGCAGAUACCAGCAAGUGAGGUUUCAUAUGACAUGAGGAUCACCCAUGUAUCUGCCCUUGGCAGCUGCACUUACAGC			21.4	15.2	
CAAUACGUAACUGAUACCAGUGUACUGACAUGAGGAUCACCCAUGUUGGGUUUUGUUGUACACCCUUGGCAGCAGAAUCGUAUUG	70.1	93.7			
UAUACAUGGGAUACCAUGGAUCCGAGUGAUACCAGCUAUCCGAAUAGCCCUUGGCAGCACAGUACAUGAGGAUCACCCAUGUAUA			27.5	33	
AGACAUGAGGAUCACCCAUGUAGUAUGGAUACCAGAUCCAGAUUUAUCCCUUGGCAGCUGUGGUACAGUGAUGGAUUGCUCCUAG	31	40.8			
UCGUGUGUUUCGGAUACCAGUGAAAUCGAUACAUGAGGAUCACCCAUGUGAGAGGAUGUACACCCUUGGCAGCUGUCUGUAGCGG			48.9	37.4	

Reference: the EternaBench riboswitch data
